Experiments:
[1] = biological target: T1, Dual specificity tyrosine-phosphorylation-regulated kinase 3 (Homo sapiens) (UniProt O43781); test: Inhibition of human recombinant DYRK3 at 500 nM in presence of ATP by radiometric assay relative to control
T1 sequence (whole entry): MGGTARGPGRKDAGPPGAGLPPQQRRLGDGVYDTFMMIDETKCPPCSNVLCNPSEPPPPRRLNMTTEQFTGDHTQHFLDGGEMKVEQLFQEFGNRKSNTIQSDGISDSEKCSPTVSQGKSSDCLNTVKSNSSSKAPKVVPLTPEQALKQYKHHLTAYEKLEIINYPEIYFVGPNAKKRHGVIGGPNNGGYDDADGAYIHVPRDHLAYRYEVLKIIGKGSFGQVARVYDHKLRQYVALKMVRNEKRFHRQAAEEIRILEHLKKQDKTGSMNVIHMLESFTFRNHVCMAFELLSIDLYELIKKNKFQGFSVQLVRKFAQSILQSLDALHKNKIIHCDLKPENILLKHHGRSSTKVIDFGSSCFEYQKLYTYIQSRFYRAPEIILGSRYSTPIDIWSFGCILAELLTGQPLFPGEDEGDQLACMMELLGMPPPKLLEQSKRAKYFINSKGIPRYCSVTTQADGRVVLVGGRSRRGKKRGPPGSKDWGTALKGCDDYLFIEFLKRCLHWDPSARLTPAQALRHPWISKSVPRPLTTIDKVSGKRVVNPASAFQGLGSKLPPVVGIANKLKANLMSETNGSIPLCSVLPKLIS

[2] = biological target: T2, Serine/threonine-protein kinase STK11 (Homo sapiens) (UniProt Q15831); test: Inhibition of human recombinant LKB1 at 500 nM related to control ULK1
T2 sequence (whole entry): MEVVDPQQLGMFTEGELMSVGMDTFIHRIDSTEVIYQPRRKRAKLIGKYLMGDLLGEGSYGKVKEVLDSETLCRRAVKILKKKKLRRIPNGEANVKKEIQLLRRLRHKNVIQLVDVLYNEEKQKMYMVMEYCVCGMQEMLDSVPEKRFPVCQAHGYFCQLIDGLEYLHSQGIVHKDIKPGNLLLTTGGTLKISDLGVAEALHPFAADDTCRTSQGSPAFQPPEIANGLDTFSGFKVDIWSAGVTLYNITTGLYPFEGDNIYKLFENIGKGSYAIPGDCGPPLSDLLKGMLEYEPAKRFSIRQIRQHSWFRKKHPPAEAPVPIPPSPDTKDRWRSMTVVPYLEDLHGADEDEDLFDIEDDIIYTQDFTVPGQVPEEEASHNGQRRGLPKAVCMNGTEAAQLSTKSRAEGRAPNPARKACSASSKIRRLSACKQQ

Homo sapiens = species: Homo sapiens; test: Inhibition of human recombinant p70S6K at 500 nM in presence of ATP by radiometric assay relative to control
[3] = biological target: DNA-PK/Ku70/Ku85 (Homo sapiens) (UniProt P78527+P12956+P13010); test: Inhibition of human recombinant DNAPK at 500 nM related to control ULK1; type: protein-complex assay
[4] = biological target: Dual specificity protein kinase CLK3 (Homo sapiens) (UniProt P49761); test: Inhibition of human recombinant CLK3 at 500 nM in presence of ATP by radiometric assay relative to control
Dual specificity protein kinase CLK3 (Homo sapiens), sequence (P49761 whole entry, looked up): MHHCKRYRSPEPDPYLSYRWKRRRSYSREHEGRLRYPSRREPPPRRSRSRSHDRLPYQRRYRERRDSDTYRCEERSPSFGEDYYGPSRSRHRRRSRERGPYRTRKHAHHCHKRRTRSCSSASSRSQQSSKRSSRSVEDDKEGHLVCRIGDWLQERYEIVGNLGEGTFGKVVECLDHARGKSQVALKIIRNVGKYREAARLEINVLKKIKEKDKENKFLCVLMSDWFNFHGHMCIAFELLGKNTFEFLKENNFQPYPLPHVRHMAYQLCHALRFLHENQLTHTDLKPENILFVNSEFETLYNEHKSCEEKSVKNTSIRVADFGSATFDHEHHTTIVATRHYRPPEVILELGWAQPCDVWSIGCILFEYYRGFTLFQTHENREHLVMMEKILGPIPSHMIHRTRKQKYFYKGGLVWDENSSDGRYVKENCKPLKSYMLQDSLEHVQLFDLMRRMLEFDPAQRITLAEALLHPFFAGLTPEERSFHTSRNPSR

[5] = biological target: Dual specificity tyrosine-phosphorylation-regulated kinase 1B (Homo sapiens) (UniProt Q9Y463); test: Inhibition of human recombinant DYRK1B at 500 nM related to control ULK1
Dual specificity tyrosine-phosphorylation-regulated kinase 1B (Homo sapiens), sequence (Q9Y463 whole entry, looked up): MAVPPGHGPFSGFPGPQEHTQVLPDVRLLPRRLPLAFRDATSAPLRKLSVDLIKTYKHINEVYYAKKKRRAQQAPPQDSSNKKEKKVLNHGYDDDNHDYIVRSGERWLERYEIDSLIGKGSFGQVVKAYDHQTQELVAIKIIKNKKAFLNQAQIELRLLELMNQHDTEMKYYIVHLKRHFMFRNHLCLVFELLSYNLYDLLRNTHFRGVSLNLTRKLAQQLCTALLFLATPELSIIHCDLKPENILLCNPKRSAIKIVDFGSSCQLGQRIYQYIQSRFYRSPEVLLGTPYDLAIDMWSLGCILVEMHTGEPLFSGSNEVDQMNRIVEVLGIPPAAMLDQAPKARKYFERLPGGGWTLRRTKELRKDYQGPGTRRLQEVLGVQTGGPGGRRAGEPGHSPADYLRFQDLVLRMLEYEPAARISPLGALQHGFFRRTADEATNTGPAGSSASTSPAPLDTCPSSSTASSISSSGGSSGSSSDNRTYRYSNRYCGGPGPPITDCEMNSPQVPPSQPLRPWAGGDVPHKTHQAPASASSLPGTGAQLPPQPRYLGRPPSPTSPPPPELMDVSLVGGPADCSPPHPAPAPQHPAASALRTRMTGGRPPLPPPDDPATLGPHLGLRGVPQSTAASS

[6] = biological target: eIF-2-alpha kinase GCN2 (Homo sapiens) (UniProt Q9P2K8); test: Inhibition of human recombinant GCN2 at 500 nM related to control ULK1
eIF-2-alpha kinase GCN2 (Homo sapiens), sequence (Q9P2K8 whole entry): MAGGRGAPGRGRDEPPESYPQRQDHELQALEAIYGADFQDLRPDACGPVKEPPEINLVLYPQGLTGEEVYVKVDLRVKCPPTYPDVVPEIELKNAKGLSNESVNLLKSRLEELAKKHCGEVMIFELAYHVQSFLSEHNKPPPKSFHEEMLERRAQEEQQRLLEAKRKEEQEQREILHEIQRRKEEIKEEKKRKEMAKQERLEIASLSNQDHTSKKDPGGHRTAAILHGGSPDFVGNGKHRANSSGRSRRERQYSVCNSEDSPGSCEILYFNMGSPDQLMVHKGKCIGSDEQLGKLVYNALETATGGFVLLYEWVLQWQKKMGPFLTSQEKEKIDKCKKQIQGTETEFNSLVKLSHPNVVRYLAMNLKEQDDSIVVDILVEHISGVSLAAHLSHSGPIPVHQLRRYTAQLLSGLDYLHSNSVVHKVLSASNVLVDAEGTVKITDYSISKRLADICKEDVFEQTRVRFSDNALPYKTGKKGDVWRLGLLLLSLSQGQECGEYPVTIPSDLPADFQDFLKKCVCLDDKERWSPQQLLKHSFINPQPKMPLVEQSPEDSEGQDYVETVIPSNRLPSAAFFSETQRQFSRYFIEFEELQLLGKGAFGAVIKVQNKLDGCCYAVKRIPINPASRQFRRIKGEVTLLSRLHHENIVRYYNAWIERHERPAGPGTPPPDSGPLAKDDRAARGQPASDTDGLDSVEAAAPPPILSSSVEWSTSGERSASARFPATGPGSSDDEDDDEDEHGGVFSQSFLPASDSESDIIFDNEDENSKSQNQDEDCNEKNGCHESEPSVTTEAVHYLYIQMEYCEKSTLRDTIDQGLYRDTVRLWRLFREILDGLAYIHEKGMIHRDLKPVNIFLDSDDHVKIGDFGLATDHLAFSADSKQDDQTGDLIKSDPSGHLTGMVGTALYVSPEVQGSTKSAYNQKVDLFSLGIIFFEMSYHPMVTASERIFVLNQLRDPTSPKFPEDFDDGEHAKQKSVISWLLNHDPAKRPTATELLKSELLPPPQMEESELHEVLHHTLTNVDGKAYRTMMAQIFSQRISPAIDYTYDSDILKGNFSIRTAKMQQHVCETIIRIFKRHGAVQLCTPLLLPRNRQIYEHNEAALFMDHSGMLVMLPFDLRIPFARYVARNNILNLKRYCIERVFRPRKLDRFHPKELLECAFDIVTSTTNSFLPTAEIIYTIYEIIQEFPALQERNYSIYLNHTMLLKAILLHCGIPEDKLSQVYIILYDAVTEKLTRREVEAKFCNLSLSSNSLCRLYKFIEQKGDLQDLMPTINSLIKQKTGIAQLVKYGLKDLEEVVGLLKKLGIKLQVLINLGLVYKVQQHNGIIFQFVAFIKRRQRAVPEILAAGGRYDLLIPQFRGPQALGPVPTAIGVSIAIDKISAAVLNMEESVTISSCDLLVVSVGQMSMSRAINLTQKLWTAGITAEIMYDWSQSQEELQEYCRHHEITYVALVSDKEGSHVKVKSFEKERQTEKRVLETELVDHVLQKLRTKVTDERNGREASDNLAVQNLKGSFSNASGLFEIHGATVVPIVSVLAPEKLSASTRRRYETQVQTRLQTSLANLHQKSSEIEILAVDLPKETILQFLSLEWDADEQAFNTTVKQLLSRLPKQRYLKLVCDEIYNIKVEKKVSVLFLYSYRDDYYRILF

[7] = biological target: Wee1-like protein kinase (Homo sapiens) (UniProt P30291); test: Inhibition of human recombinant Wee1 at 500 nM related to control ULK1
Wee1-like protein kinase (Homo sapiens), sequence (P30291 whole entry, looked up): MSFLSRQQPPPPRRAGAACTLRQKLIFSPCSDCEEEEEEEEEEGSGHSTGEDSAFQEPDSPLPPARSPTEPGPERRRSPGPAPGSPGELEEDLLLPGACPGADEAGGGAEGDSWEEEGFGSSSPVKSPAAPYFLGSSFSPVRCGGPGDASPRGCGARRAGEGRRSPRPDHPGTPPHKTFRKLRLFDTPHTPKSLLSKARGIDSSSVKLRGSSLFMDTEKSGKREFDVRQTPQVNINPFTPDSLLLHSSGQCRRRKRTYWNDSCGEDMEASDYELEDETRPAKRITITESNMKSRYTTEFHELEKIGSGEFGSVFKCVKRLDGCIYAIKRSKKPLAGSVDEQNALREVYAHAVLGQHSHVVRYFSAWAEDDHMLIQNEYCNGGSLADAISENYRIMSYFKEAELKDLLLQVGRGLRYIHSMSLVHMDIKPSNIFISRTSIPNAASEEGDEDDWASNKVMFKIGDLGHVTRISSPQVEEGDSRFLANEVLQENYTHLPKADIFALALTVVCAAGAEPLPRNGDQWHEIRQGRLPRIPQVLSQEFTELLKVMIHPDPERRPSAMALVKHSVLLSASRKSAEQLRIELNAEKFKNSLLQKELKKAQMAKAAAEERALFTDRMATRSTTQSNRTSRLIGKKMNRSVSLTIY

[8] = biological target: SRSF protein kinase 3 (Homo sapiens) (UniProt Q9UPE1); test: Inhibition of human recombinant MSSK1 at 500 nM related to control ULK1
SRSF protein kinase 3 (Homo sapiens), sequence (Q9UPE1 whole entry): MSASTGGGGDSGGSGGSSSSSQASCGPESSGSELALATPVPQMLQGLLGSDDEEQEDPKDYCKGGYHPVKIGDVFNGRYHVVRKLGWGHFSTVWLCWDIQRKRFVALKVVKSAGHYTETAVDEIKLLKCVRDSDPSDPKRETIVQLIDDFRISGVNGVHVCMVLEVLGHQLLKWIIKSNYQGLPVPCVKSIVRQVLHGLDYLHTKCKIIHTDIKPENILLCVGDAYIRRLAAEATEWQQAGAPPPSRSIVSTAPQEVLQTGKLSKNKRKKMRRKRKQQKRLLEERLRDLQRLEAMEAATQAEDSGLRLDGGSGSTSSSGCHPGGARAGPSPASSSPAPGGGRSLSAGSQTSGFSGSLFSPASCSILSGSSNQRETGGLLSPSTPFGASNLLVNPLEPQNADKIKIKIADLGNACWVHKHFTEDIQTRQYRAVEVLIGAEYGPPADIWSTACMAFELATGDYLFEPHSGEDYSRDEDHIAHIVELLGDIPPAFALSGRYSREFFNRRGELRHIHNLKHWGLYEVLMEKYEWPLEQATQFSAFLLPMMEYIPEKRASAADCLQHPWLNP

[9] = biological target: Serine/threonine-protein kinase MARK2 (Homo sapiens) (UniProt Q7KZI7); test: Inhibition of human recombinant MARK2 at 15 nM related to control ULK1
Serine/threonine-protein kinase MARK2 (Homo sapiens), sequence (Q7KZI7 whole entry): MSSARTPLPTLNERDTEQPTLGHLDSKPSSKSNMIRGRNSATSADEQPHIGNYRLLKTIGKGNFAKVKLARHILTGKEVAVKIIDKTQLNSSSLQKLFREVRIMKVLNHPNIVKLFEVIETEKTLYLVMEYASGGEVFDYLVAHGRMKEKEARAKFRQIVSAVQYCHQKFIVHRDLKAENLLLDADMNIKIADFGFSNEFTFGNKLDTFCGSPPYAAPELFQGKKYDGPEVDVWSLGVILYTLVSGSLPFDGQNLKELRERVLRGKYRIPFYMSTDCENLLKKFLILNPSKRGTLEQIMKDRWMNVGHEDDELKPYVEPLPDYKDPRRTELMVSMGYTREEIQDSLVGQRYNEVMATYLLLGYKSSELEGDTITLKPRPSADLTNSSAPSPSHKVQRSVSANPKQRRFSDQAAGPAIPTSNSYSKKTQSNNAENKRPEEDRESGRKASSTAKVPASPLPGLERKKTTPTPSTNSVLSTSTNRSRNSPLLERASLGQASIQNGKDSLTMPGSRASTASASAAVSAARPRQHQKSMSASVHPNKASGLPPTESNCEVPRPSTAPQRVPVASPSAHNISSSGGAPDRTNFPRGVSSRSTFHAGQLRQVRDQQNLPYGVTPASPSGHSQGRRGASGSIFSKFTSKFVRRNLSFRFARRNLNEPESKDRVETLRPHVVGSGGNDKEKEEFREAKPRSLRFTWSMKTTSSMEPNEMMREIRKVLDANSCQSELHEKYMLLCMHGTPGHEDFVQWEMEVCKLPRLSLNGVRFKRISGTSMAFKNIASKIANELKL

[10] = biological target: Aurora kinase B (Homo sapiens) (UniProt Q96GD4); test: Inhibition of human recombinant AurB at 15 nM in presence of ATP by radiometric assay relative to control
In short: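 Part of a radiometric in vitro activity panel of 327 recombinant human kinases. Each kinase was tested in duplicate at one inhibitor concentration. Activity remaining was expressed as a percentage of the vehicle control, and percent inhibition was taken as 100 minus that value.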

[11] = biological target: T3, Ephrin type-B receptor 1 (Homo sapiens) (UniProt P54762); test: Inhibition of human recombinant EphB1 at 15 nM in presence of ATP by radiometric assay relative to control
T3 sequence (whole entry): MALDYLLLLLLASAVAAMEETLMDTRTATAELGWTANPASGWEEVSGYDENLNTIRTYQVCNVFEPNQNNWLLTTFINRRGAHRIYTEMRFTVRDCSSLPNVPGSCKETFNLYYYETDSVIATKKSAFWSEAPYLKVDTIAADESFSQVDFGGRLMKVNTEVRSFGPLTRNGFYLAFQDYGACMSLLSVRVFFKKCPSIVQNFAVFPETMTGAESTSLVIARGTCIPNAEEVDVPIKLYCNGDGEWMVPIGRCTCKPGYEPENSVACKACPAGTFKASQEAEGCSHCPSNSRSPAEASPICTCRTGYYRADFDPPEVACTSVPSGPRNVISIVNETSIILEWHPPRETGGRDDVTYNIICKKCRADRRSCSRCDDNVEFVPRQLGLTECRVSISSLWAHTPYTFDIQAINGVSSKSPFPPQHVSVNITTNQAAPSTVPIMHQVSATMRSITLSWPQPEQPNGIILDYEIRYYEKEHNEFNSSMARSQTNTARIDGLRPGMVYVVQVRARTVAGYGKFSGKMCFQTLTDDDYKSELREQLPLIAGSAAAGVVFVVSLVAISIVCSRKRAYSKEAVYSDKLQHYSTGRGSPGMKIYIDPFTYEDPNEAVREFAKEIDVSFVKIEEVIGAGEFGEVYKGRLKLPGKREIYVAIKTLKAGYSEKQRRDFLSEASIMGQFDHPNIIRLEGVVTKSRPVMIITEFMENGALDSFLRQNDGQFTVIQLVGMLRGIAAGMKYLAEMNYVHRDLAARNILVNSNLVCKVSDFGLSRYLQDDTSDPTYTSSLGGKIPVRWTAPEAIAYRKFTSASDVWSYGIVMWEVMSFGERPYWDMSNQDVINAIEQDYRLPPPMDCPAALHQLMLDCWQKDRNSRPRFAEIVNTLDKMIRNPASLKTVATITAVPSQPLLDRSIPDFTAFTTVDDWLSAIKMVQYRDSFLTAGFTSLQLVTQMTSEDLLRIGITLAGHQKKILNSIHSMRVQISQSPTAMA

inhibition [1] [%]	fold change (FC) [2]	inhibition (Homo sapiens) [%]	fold change (FC) [3]	inhibition [4] [%]	fold change (FC) [5]	fold change (FC) [6]	fold change (FC) [7]	fold change (FC) [8]	fold change (FC) [9]	inhibition [10] [%]	inhibition [11] [%]	Compound
0	0.16	0	0.16	0	0	0.03	0.22	0.2				CNC(=O)c1ccccc1Oc1nc(Nc2cc(OC)c(OC)c(OC)c2)ncc1Br
									0.53	18	12	CC(C)[C@H](NC(=O)c1cc(-c2cnn3cc(-c4ccc(OCCN5CCCCC5)cc4)cnc23)cs1)C(F)(F)F

Reference: ChEMBL document CHEMBL5653631, “A Potent and Selective ULK1 Inhibitor Suppresses Autophagy and Sensitizes Cancer Cells to Nutrient Stress” (iScience, 2018)
